Laboratory results: ChEMBL document CHEMBL3612059, “Synthesis of 1,2-benzisoxazole tethered 1,2,3-triazoles that exhibit anticancer activity in acute myeloid leukemia cell lines by inhibiting histone deacetylases, and inducing p21 and tubulin acetylation” (Bioorg Med Chem, 2015)
The source made the active and inactive calls. The calls are words filed in the database; no cut-off is given here.

Columns and labels:
MV4-11 [1] = experiment: Cytotoxicity against human MV4-11 cells assessed as cell viability measured at 96 hrs by MTT assay; format: functional, cell-based; conditions: MV4-11, 96 h
In short: (§1)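 AML cells kept in RPMI with 10 % FBS and 1 % penicillin-streptomycin at 37 °C, 5 % CO₂, mycoplasma-screened. Seeded at 8,000 cells/well across a range of concentrations and read at several times up to 96 h. MTT added to 0.5 mg/ml final for 3 h at 37 °C, formazan dissolved in SDS-HCl, absorbance read at 570 nm. IC50 taken from the dose-response curves.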

MV4-11 [2] = experiment: Cell cycle arrest in human MV4-11 cells assessed as decrease in cells level at G1 phase after 72 hrs by propidium iodide staining-based flow cytometric analysis; format: functional
In short: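 Cells in RPMI with 10 % FBS at 37 °C, 5 % CO₂; treated up to 72 h, washed in cold PBS, fixed in -20 °C-precooled 70 % ethanol at 4 °C. Stained with 50 µg/ml PI, 1 % Triton X-100 and 20 µg/ml RNase A in PBS, 30 min, 37 °C, dark. Cell-cycle phases read by flow cytometry; three independent experiments, mean ± SD.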

MOLM-13 (Homo sapiens) = experiment: Induction of apoptosis in human MOLM13 cells assessed as early apoptotic cells at 2.5 uM after 72 hrs by Annexin V-FITC/propidium iodide staining-based flow cytometric analysis (reference value: 11%)
MOLM-14 [3] = experiment: Cytotoxicity against human MOLM14 cells assessed as cell viability after 24 to 96 hrs by MTT assay; format: functional, cell-based; in short: as §1
MOLM-14 [4] = experiment: Induction of apoptosis in human MOLM14 cells assessed as necrotic cells at 2.5 uM after 72 hrs by Annexin V-FITC/propidium iodide staining-based flow cytometric analysis (reference value: 1%); format: functional
In short: (§2)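 100,000 cells per well treated with 2.5, 5.0 or 10 μM for 72 h. Washed in ice-cold Ca/Mg-free PBS, resuspended in 100 μl binding buffer, stained with 5 μl PI plus 3 μl annexin V-FITC for 15 min in the dark, then read immediately by flow cytometry. Quadrants scored as live, early apoptotic, late apoptotic and necrotic.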

MOLM-14 [5] = experiment: Cytotoxicity against human MOLM14 cells assessed as cell viability at 0.25 to 5 uM by MTT assay; format: functional, cell-based; in short: as §1
MOLM-14 [6] = experiment: Induction of apoptosis in human MOLM14 cells assessed as late apoptotic cells at 10 uM after 72 hrs by Annexin V-FITC/propidium iodide staining-based flow cytometric analysis (reference value: 2%); format: functional; in short: as §2
MV4-11 [7] = experiment: Induction of apoptosis in human MV4-11 cells assessed as late apoptotic cells at 2.5 uM after 72 hrs by Annexin V-FITC/propidium iodide staining-based flow cytometric analysis (reference value: 2%); format: functional; in short: as §2
MV4-11 [8] = experiment: Effect on total histone H3 protein expression in human MV4-11 cells by Western blot analysis; format: ADME, cell-based
In short: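 Histones acid-extracted from MV4-11 cells: Triton/EDTA buffer lysis, NaCl wash, then 0.24 M H₂SO₄ final on ice for 2 h and acetone precipitation. Protein measured by Bradford. 0.5 µg loaded on 4-20 % gradient gels and transferred to PVDF. Anti-histone H3 probed as loading control alongside anti-acetyl-H3 (1:1000 in 5 % milk, overnight, 4 °C); HRP secondary 1 h, ECL detection.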

Q: What does the source list for `c1ccc(Oc2ccc(-c3cn(-c4noc5ccccc45)nn3)cc2)cc1`?
A: IC50 (MV4-11 [1]): 2500 nM; Activity (MV4-11 [2]): Active; Activity (MOLM-13 (Homo sapiens)): 15%; Activity (MOLM-14 [3]): Dose-dependent effect; Activity (MOLM-14 [4]): 2%; Activity (MOLM-14 [5]): Dose-dependent effect; Activity (MOLM-14 [6]): 30%; Activity (MV4-11 [7]): 15%; Activity (MV4-11 [8]): Non-toxic
